# Results taken from PMC7983942 (Clinical Pharmacology and Therapeutics, 2020).
# Residue numbers refer to the chain shown, from its start.
# What was measured:
# Assay type in all cases: in vitro ADME
# [1] = target: T1, OATP1B1*14 (Homo sapiens, UniProt Q9Y6L6, N130D/P155T); assay: Uptake into OATP1B1 variant-transfected vs wild-type HEK293 cells; conditions: for Uptake ratio as percentage of OATP1B1*14 in the same experiment: OATP1B1*14 (reference); for Uptake ratio (vs. wild‐type HEK293 cells): OATP1B1*14, 2 minutes
# T1 sequence (Q9Y6L6 1-691 N130D/P155T): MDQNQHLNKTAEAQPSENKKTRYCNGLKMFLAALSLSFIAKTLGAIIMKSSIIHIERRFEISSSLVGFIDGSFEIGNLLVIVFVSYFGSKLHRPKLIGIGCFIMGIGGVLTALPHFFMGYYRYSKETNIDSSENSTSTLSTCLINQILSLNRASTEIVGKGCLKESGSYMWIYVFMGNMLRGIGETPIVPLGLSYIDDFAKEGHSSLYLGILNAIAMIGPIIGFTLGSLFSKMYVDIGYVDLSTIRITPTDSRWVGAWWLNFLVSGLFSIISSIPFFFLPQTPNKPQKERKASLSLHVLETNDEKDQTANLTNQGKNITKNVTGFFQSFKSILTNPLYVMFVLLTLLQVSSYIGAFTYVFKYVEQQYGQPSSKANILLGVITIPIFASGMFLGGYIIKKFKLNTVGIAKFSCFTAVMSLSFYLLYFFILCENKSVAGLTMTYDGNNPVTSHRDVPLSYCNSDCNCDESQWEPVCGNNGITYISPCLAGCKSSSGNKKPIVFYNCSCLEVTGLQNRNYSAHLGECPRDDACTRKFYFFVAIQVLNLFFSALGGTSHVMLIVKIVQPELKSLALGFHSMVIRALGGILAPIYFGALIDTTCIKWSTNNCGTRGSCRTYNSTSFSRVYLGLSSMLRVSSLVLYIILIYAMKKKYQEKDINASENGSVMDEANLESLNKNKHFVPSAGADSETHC
# [2] = target: T2, OATP1B1*1A (Homo sapiens, UniProt Q9Y6L6); assay: Uptake into transporter-transfected vs wild-type HEK293 cells
# T2 sequence (Q9Y6L6 1-691): T1 sequence (Q9Y6L6 1-691 N130D/P155T) with D130N, T155P
# In short: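 HEK293 cells stably transfected with OATP1B1*1A, OATP1B3 or OATP2B1, plus wild-type cells, were seeded on poly-D-lysine plates. Culture was 48 h at 37°C in DMEM with 10% FBS, pyruvate, nonessential amino acids and GlutaMAX. Test compound was 1 µM for 2 min; rosuvastatin probe was 1 µM over 2–4 min. Cells were washed four times in ice-cold buffer and lysed in methanol with internal standard. Readouts were uptake ratio versus wild-type and glucuronide/probe ratio of ratios; mean ± SD, n=3 in one experiment.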
# [3] = target: T3, OATP1B1*15 (Homo sapiens, UniProt Q9Y6L6, N130D/V174A); assay: Uptake into OATP1B1 variant-transfected vs wild-type HEK293 cells; conditions: for Uptake ratio (vs. wild‐type HEK293 cells): 2 minutes
# T3 sequence (Q9Y6L6 1-691 N130D/V174A): T1 sequence (Q9Y6L6 1-691 N130D/P155T) with T155P, V174A
# In short: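 HEK293 cells stably expressing an OATP1B1 variant, alongside wild-type HEK293, were seeded at 0.5–1.2 × 10⁵ cells/well on poly-D-lysine plates. They grew 48 h at 37°C and 5% CO₂ in DMEM with 10% FBS, 1% pyruvate, nonessential amino acids and GlutaMAX. Substrate was 1 µM (0.5 µM where footnoted) for 2 min, then four ice-cold buffer washes and methanol lysis with internal standard. Uptake ratio (transfected/wild-type) is expressed as % of OATP1B1*14 in the same experiment; n=3 determinations.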
# [4] = experiment 1, substrate concentration 0.5 µM
smiles,measurement,setting,value
CC(C)c1nc(N(C)S(C)(=O)=O)nc(-c2ccc(F)cc2)c1/C=C/[C@@H](O)C[C@@H](O)CC(=O)O [Rosuvastatin],Uptake ratio as percentage of OATP1B1*14 in the same experiment,[1]; [4],100%
same,Uptake ratio as percentage of OATP1B1*14 in the same experiment,"[1]; experiment 2, substrate 1 µM",100%
same,Uptake ratio (vs. wild‐type HEK293 cells),[1]; [4],15 ± 0.2
same,Uptake ratio (vs. wild‐type HEK293 cells),"[1]; experiment 2, substrate 1 µM",40 ± 3.3
same,Uptake ratio (vs. wild‐type HEK293 cells),"[1]; experiment 3, substrate 1 µM",85 ± 5.3
same,Uptake ratio (vs. wild‐type HEK293 cells),"[2]; experiment 3, substrate 1 µM, 2 minutes",51 ± 1.4
same,"Uptake ratio (vs. wild‐type HEK293 cells), probe","[2]; rosuvastatin 1 µM, two to four minutes",51.3 ± 1.4
same,Uptake ratio as percentage of OATP1B1*14 in the same experiment,[3]; [4],15%
same,Uptake ratio (vs. wild‐type HEK293 cells),[3]; [4],2.3 ± 0.2
same,Uptake ratio as percentage of OATP1B1*14 in the same experiment,"[3]; experiment 2, substrate 1 µM",13%
same,Uptake ratio (vs. wild‐type HEK293 cells),"[3]; experiment 2, substrate 1 µM",5.0 ± 0.2
